The record followed here is ChEMBL document CHEMBL1127313, “The discovery of sulfonamide endothelin antagonists and the development of the orally active ETA antagonist 5-(dimethylamino)-N-(3,4-dimethyl-5-isoxazolyl)-1-naphthalenesulf onamide” (J Med Chem, 1994).

The subject of experiment [1] is A10. Kind of experiment: Ability to inhibit [125I]ET1 binding to vascular smooth muscle (vsm)- A10 cells. In kind it is functional, cell-based. The conditions noted are these: Rattus norvegicus. In a few lines: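 Intact rat vsm-A10 cells: confluent cells scraped, pelleted, resuspended in PBS with 0.1% glucose and 0.1% BSA. Bound and free ligand separated by filtration; bound radioactivity counted by scintillation; IC50 reported.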

The target in experiment [2] is T1, Endothelin-1 receptor (Homo sapiens) (UniProt P25101).
T1 sequence (whole entry): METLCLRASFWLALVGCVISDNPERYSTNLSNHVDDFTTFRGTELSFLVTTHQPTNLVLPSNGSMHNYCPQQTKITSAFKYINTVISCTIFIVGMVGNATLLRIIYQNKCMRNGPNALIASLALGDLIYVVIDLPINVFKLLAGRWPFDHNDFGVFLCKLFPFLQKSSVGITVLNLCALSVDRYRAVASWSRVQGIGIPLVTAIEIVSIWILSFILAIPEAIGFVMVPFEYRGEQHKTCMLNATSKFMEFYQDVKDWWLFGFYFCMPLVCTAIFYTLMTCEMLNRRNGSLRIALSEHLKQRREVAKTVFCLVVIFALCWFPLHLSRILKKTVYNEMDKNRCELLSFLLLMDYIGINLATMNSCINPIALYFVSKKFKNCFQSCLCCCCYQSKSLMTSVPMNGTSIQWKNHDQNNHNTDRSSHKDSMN
The conditions noted are these: Oryctolagus cuniculus.

For experiment [3], the system named is Rattus norvegicus. Kind of experiment: Antihypertensive activity administered orally at […] was determined in vivo in rats. In kind it is functional. The essentials:
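Uninephrectomized rats implanted with a DOCA pellet and given saline to drink develop hypertension. Single 100 µmol/kg oral dose in 5% NaHCO3 given at time 0, with a vehicle group. Mean arterial pressure followed over 24 h as % change from pre-dose control; mean ± SEM, n = 6 animals.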

Molecules are shown by their SMILES.

For orientation: IC50 means the concentration needed to halve the response being measured.

In the case of `CCCCCc1cc(NS(=O)(=O)c2ccc(N)cc2)on1`, in experiment [1], the IC50 is over 32 µM.
On to `Cc1noc(NS(=O)(=O)c2cccc3c(O)cccc23)c1C`, for which, in experiment [2], the K Bapp came out at 100 µM.
The compound `Nc1ccc(S(=O)(=O)Nc2cc(-c3ccccc3)no2)cc1` gave an IC50 in experiment [1] of over 32 µM.
On to `Cc1noc(NS(=O)(=O)c2cccc3c(N(C)C)cccc23)c1C` [BMS-182874], for which the Mean arterial blood pressure in experiment [3] turned out to be 45.8 mmHg.
